Bioassay records from PubChem.
A selection: hits, their analogues and other compounds. The true share with any hit is near 2.3%.
ADAM17 inh – inhibits human ADAM17 | recombinant ADAM17, EDANS/DABCYL FRET peptide cleavage | inhibition, % at 6.95 µM | AID 720648 | actives 0.83% (n = 370,000) | P78536;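 active = inhibition above the mean of compounds lying between control limits plus 3 SD, set per campaign, cut at about 8.5% in these data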;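 note: 0% = DMSO-only wells as the low control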
Target sequence (P78536 215-824 limits assumed): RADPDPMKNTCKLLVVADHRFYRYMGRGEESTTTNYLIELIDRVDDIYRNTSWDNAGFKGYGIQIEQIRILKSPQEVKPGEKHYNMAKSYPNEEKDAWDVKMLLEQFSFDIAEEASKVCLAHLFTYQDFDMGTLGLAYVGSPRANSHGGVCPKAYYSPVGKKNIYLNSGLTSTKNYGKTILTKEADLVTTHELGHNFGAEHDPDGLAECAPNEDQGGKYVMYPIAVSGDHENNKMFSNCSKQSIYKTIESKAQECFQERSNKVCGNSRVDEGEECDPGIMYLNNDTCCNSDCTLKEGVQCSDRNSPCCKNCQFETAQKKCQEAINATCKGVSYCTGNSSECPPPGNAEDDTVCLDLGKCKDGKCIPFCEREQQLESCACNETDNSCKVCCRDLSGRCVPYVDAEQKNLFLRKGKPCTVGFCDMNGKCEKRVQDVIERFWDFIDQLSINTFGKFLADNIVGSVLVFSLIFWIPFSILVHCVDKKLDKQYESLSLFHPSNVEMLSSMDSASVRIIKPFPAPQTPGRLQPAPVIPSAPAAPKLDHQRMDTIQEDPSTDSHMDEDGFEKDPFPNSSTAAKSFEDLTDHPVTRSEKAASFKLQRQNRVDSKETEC
PLCg1 inh – inhibitors of human phospholipase C gamma1; P19174; purified PLC-gamma1, fluorogenic substrate, fluorescence; inhibition, % at 12.2 µM; actives 0.84% (n = 370,000); AID 720700; in the data active = inhibition above about 9.5%
PLC-beta3 inh – inhibitors of human phospholipase C beta3 | Purified PLC-beta3, fluorogenic substrate, fluorescence | inhibition, % at 12.2 µM | actives 0.18% (n = 370,000) | Q01970; in the data active = inhibition above about 11%;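 note: 0% = median of compound wells on plate and 100% = full blocker control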
Tb MetRS inh – blocks T. brucei methionyl-tRNA synthetase activity. inhibition, % at 11.9 µM. purified T. brucei MetRS, ATP depletion, Kinase-Glo luminescence. actives 0.4% (n = 360,000);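 active = inhibition above a per-plate cutoff of the control wells' mean inhibition plus 3 SD, cut at about 5.5% in these data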;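 note: 0% = DMSO wells median and 100% = median of wells with control inhibitor compound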
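Material – parasite MetRS enzyme · Medium – HEPES-MgCl2-KCl buffer plus DTT, spermine, BSA, pyrophosphatase · Reagent – ATP, methionine and E. coli bulk tRNA substrates · Times – 15 min enzyme-compound preincubation, 2 h reaction, 10 min detection, 25 °C · Measured by – luminescence of leftover ATP · Evaluation – percent inhibition relative to median high and low control wells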
ADAM10 inh – inhibits human ADAM10; actives 0.62% (n = 370,000); recombinant ADAM10, EDANS/DABCYL FRET peptide cleavage, 3 h; O14672; AID 720582; inhibition, % at 7 µM;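 active = inhibition above a per-campaign cutoff equal to the mean of compounds falling between control-based bounds plus 3 SD, cut at about 20% in these data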;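 note: 0% = DMSO wells while the 100% control is not disclosed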
Tb MetRS conf – confirmation of Trypanosoma brucei MetRS inhibitors; actives 93% (n = 1,400); shares compounds with Tb MetRS inh; T. brucei MetRS enzyme, luminescence (ATP depletion); inhibition, % at 11.9 µM; in the data active = inhibition above about 7%
Jurkat tox – kills Jurkat cells in T. brucei MetRS counterscreen; actives 12% (n = 1,400); Jurkat cells viability, ATP luminescence; shares compounds with Tb MetRS inh; inhibition, % at 8.3 µM; in the data active = inhibition above about 15%;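 note: 0% = vehicle and 100% = reference inhibitor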
Tb MetRS inh FP – orthogonal test for Trypanosoma brucei MetRS inhibitors. shares compounds with Tb MetRS inh. purified T. brucei MetRS, fluorescence polarization. inhibition, % at 11.9 µM. actives 44% (n = 1,400); in the data active = inhibition above about 17%;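 note: 0% = vehicle wells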
Active calls of the source: *; i = inactive; nt = no result given.

SMILES	ADAM17 inh	PLCg1 inh	PLC-beta3 inh	Tb MetRS inh	ADAM10 inh	Tb MetRS conf	Jurkat tox	Tb MetRS inh FP
O=C(O)CC1S/C(=N/N=C/c2ccc(-c3ccc(Cl)cc3[N+](=O)[O-])o2)NC1=O (configuration not stated)	2	-10	-14	11*	7	14*	-4	12
O=[N+]([O-])CC(c1ccccc1)c1c[nH]c2ccccc12 (configuration not stated)	-3	0	-9	0	-1	nt	nt	nt
N#C/C(=C/c1ccc(O)c(O)c1)C(=O)NCc1ccc(Cl)cc1	-1	-12	-27	15*	4	36*	17*	11
Cc1ccccc1NC(=O)N1CCCC(c2nc(-c3ccc(F)cc3)no2)C1 (configuration not stated)	0	-1	1	0	2	nt	nt	nt
Cc1ccc(Nc2nc(N)nc(CN3CCN(c4ccccc4)CC3)n2)cc1Cl	5	7	1	0	9	nt	nt	nt
CCOc1cc(O)c(-c2[nH]ncc2-c2nc(C)cs2)cc1CC	1	-10	-23	-1	4	nt	nt	nt
CC(C)CCNC(=O)C1CCN(c2nc3ccccc3o2)CC1	-6	-2	1	-1	-8	nt	nt	nt
O=C(NC1CCCCC1)N1CCC(c2nc3ccc(Cl)cc3[nH]2)CC1	-3	0	-1	7.8*	1	12*	12	6
COc1ccc(CNC(=O)CS(=O)(=O)Cc2nc(-c3cccc(OC)c3)oc2C)cc1	-4	1	-9	0	3	nt	nt	nt
COc1ccccc1CN=C1Nc2ccccc2CS1	0	1	2	13*	1	32*	-3	11
CC[C@]12c3[nH]c4ccccc4c3CCN1C(=O)C(CC(=O)NCCCN(C)C)C[C@@H]2C(=O)N1CCN(C(=O)c2ccco2)CC1 (some centres not stated)	-5	1	2	-1	-11	nt	nt	nt
CSc1ncnc2[nH]ncc12	-3	1	0	0	-14	nt	nt	nt
Cc1ccc(S(=O)(=O)NNC(=O)Nc2ccc(Cl)c(Cl)c2)cc1	-4	1	-6	12*	-3	13*	1	10
O=C(NNC(=O)c1cc2ccccc2[nH]1)OCc1ccccc1	-3	-1	-4	13*	-6	46*	-12	19*
CN(c1cccc(Cl)c1)S(=O)(=O)c1cccc(C(=O)Nc2nc3ccccc3[nH]2)c1	6	-38	-50	33*	3	44*	68*	22*
O=C1O[C@@H](c2ccccc2)C[C@@H](O)[C@H](O)CCCc2ccccc21	-1	-3	-1	0	-4	nt	nt	nt
O=C(Cn1cc(C(=O)c2cccs2)c2ccccc21)NCC1CCCO1 (configuration not stated)	2	-6	-8	0	7	nt	nt	nt
CCC[C@H]1CN(Cc2cccnc2)C(=O)[C@@H]1CC(=O)Nc1ccc(Br)cc1	-5	2	1	72*	-9	87*	-4	61*
O=S(=O)(c1ccccc1)N1CCN(CCc2ccccc2)CC1	1	-1	-1	-1	-1	nt	nt	nt
COc1ccc(NC(=O)CN(C)C(=O)c2oc3c(ccc4ccccc43)c2C)cc1	1	-5	-7	6.4*	0	23*	-7	13
Cn1c(CN2CCCC(C(=O)c3ccc4c(c3)OCO4)C2)nc2ccccc21 (configuration not stated)	-1	4	-1	6.4*	7	12*	-1	1
Cc1cc(C=NCCCO)c(C)n1-c1cc(Cl)ccc1Cl	-5	-3	-2	-1	-4	nt	nt	nt
O=C(NNC(=O)c1ccccc1)C(=O)N1CCCCC1	-3	2	4	1	-6	nt	nt	nt
NC(=O)CSc1nnc(Cc2csc(Nc3ccccc3)n2)n1Cc1ccccc1	-2	3	-5	9.0*	-2	16*	2	1
CC(=O)c1cc(-c2ccccc2)n(CC(=O)NCc2ccc(F)cc2)c1C	3	-5	0	nt	-1	nt	nt	nt
SMILES	ADAM17 inh	PLCg1 inh	PLC-beta3 inh	Tb MetRS inh	ADAM10 inh	Tb MetRS conf	Jurkat tox	Tb MetRS inh FP
CCCCCCCCCC1NC(C(=O)O)Cc2c1[nH]c1ccccc21 (configuration not stated)	0	-23	-27	70*	-14	93*	-6	74*
C=CCc1cccc(/C=C/c2cc(=O)c3ccccc3[nH]2)c1O	-5	-255	-301	6.4*	-8	19*	15*	8
CC1CCCCC1NC(=O)c1ccc(-n2cncn2)c([N+](=O)[O-])c1 (configuration not stated)	-2	0	-4	37*	-1	73*	-7	41*
C[C@H](CO)N1C[C@H](C)[C@@H](CN(C)C(=O)Nc2ccc(C(F)(F)F)cc2)Oc2ccc(NC(=O)Nc3ccccc3)cc2C1=O	7	4	3	6.1*	16	18*	7	13
COc1ccc(C(=O)N(C)[C@H]2C[C@H]3c4[nH]c5ccccc5c4CCN3C(=O)[C@H]2CO)cc1	-230	-279	-330	44*	i	62*	-4	26*
O=C(Nc1cccc(Cl)c1)c1ccc(-n2cncn2)c([N+](=O)[O-])c1	0	-1	-8	42*	-4	66*	4	37*
COc1ccc(NC(=S)N2CCC(c3nc4ccc(Cl)cc4[nH]3)CC2)c(OC)c1	-2	1	1	15*	-4	36*	1	24*
CN(CC(=O)Nc1cccc(F)c1)C(=O)CCSc1ccc(F)cc1	-1	0	-2	15*	0	42*	1	20*
Cc1cc(=O)[nH]c(SCC(=O)NC2CCCCCC2)n1	-5	1	-7	0	-18	nt	nt	nt
Cc1ccc(NC(=O)CS(=O)CC(=O)Nc2ccc3c(c2)OCO3)cc1Cl (configuration not stated)	0	2	-3	9.8*	-1	12*	-2	12
COC(=O)c1cc2c(cc1Cl)N1CCCCCC1=NS2(=O)=O	-5	1	-6	-1	-9	nt	nt	nt
COc1cc(/C=N/Nc2nc3ccccc3[nH]2)ccc1O	-6	-29	-30	7.9*	-28	15*	15	32*
COc1ccc(SC[C@H](Cc2ccccc2)N2CC[C@@H](NC(=O)OCc3ccccc3)CCC2=O)cc1	4	4	2	0	11	nt	nt	nt
